# Shown are actives, neighbours in structure and some others; about 0.16% of the full set was active somewhere.
# STK33 inh = blocks human STK33 kinase activity; 0.073% of 320,000 active; Q9BYT3; purified STK33, MBP phosphorylation, ADP-Glo luminescence; inhibition, % at 10 µM;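 active = inhibition at or above 25%, using the most active replicate where run in duplicate; inactive = inhibition below 25%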
# GSK3A inh = human GSK-3 alpha kinase inhibition. AID 2650. ADP-Glo luminescence, 60 min. P49840. 0.1% of 320,000 active. inhibition, % at 10 µM;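 active = more than half of replicates show inhibition above 20%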;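 also: GST-tagged GSK-3 alpha with peptide substrate and 25 µM ATP; 0% = DMSO neutral wells and 100% = GW8510 positive control wells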
# CDK5 inh = inhibitors of human CDK5/p35 kinase; Recombinant CDK5/p35, ADP-Glo luminescence, 60 min; 0.01% of 330,000 active; inhibition, % at 10 µM; AID 488839;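 active = highest replicate inhibition of at least 50% and at least 75% of replicates reaching 50%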;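 also: plate controls were DMSO neutral control for no effect and GW8510 at 10 µM for full effect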
# GSK3beta inhib = inhibitors of human GSK3beta kinase; activity score (negative = inhibition), % at 10 µM; P49841; 0.038% of 300,000 active; GST-GSK3beta kinase, ADP-Glo luminescence, 60 min; hits give low values; AID 2097;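 active = more than half of replicate wells score below -50%, meaning over 50% inhibition versus plate controls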;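 also: 0% = median DMSO wells and -100% = median GW8510 positive control wells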
#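 test system = GST-tagged human GSK3beta kinase, cell-free | reagent = 25 µM ATP with peptide substrate | dosing = one dose of 10 µM per compound | schedule = 60 min reaction, RT | detection = luminescent ADP-Glo measurement of ADP formed | control set = DMSO neutral wells and GW8510 at 20 µM as positive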
# Active calls of the source: *; . = no result shown; + = active, no number.
SMILES,STK33 inh,GSK3A inh,CDK5 inh,GSK3beta inhib
COC[C@]12CN(C)C3C4[C@H](OC)[C@H]1C3([C@@H](OC)C[C@H]2O)[C@@H]1C[C@@]2(O)[C@H](OC(=O)c3ccccc3)[C@@H]1[C@]4(OC(C)=O)[C@@H](O)[C@@H]2OC,1,-1,.,0
S=P(NCCSCc1ccccc1)(N1CC1)N1CC1,.,.,1,.
ClCCN1CCN(c2ccnc3cc(Cl)ccc23)CC1,2,86*,3,-5
CCc1cc2c(s1)NC(=O)CN=C2c1cccs1,0,76*,-1,0
CN1CCc2nc3sc(C#N)c(N)c3c(-c3cccs3)c2C1,4,95*,1,-6
O=C1Nc2ccccc2/C1=C/c1cnc[nH]1,37*,79*,102*,-23
CCCCn1c(O)c(C=NCCCn2ccnc2)c(=O)[nH]c1=O,0,68*,0,0
C[N+]1(CCC(C(N)=O)(c2ccccc2)c2ccccc2)CCCCC1,-1,1,.,2
CCN(CC)C(=O)c1ccc(NC(=O)Nc2ccccc2F)cc1,28*,29,38,-34
COc1ccc(-n2c(/C=C3\C(=O)Nc4ccccc43)nc3ccccc3c2=O)cc1,-1,10,1,-1
Clc1ccc(C(Cl)(Cl)Cl)c(Cl)c1,0,-2,-1,.
CCCCCCN1CCN(c2ccc(Cl)cc2)CC1,0,2,0,2
NC(=O)CSc1nnc([C@@H](N)Cc2c[nH]c3ccccc23)o1,0,52*,1,-4
CN(C(=O)Cc1ccc(Cl)c(Cl)c1)C(CN1CCCC1)c1cccc(OCC(=O)O)c1 (configuration not stated),-1,-1,-1,.
Oc1cc(O)cc(/C=C/c2ccc(O)cc2O)c1,54*,22,3,.
O=C1CN=C(c2ccccc2)c2ccccc2N1,0,9,4,-1
CCCCn1c(O)c(C(C)=NCCCn2ccnc2)c(=O)[nH]c1=O,1,54*,0,-3
C=CCn1c(O)c(C=NCCCn2ccnc2)c(=O)[nH]c1=O,-1,49,1,-22
COc1ccc2c(c1)/C(=C/c1cnc[nH]1)C(=O)N2,58*,81*,+,-89*
O=C1NC(=S)SC1=Cc1ccc(N(CCCl)CCCl)cc1,.,.,0,.

# Screening data (PubChem)
